ChEMBL document CHEMBL4359929, “Piperidine and piperazine inhibitors of fatty acid amide hydrolase targeting excitotoxic pathology” (Bioorg Med Chem, 2019)
Activity calls are given as the source filed them. The calls are words filed in the database; no cut-off is given here.

Legend:
[1] = Stability in human plasma assessed as half life; format: ADME, cell-free
Method in brief: (§1)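 Stability assessed as half-life in human, rat and mouse plasma and gastric fluid, and in human, rat and mouse liver microsomal preparations.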

[2] = target: T1, Fatty-acid amide hydrolase 1 (Homo sapiens, UniProt O00519); experiment: Inhibition of human recombinant MBP-tagged FAAH expressed in Escherichia coli cells using AAMCA as substrate incubated for 15 mins followed by substrate addition and measured after every 20 mins for 4 hrs by fluorescence based assay
T1 sequence (O00519 whole entry): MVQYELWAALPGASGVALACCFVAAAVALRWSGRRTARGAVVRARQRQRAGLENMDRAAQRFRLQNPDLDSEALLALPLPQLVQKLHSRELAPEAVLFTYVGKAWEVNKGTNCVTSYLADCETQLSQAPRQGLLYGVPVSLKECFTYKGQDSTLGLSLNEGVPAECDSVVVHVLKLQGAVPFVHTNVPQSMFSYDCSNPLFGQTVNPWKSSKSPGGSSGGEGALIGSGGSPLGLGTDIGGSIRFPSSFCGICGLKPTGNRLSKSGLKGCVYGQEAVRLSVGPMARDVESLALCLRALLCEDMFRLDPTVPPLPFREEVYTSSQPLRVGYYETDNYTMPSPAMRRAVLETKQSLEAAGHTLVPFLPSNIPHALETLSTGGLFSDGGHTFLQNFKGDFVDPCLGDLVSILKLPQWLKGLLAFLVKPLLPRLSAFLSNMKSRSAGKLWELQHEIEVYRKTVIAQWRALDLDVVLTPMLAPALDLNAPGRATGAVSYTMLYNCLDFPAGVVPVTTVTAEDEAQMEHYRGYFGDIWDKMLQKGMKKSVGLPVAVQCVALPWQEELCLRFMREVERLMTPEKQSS
Method in brief: (§2)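 Fluorescent enzyme assay in throughput format. Human recombinant FAAH or purified rat FAAH used arachidonoyl 7-amino-4-methylcoumarin amide as substrate; human recombinant MGL was run by a similar fluorometric procedure.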

[3] = Stability in rat gastric fluid assessed as half life; format: ADME, tissue-based, Gastric juice; method in brief: as §1
[4] = target: Cannabinoid receptor 1 (Rattus norvegicus) (UniProt P20272); experiment: Displacement of [3H]CP55940 from CB1 receptor in rat brain by competition-equilibrium binding analysis; format: tissue-based
Method in brief: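 Rat brain membranes as CB1 source; competition-equilibrium binding against [3H]CP-55,940.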
Target sequence in this assay (P20272 whole entry): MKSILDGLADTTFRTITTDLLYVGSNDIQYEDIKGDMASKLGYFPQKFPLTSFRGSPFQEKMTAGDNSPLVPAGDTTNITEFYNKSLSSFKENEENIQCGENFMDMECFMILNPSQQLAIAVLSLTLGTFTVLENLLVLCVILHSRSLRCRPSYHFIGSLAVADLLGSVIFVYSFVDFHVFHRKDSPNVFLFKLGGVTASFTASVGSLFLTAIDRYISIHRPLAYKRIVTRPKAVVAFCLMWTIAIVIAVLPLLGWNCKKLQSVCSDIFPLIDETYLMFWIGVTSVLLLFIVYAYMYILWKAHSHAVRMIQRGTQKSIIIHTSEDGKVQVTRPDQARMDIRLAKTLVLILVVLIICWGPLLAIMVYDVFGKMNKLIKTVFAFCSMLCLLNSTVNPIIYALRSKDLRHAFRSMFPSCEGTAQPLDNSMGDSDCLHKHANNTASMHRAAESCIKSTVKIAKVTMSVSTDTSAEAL

[5] = Selectivity ratio of IC50 for human recombinant His-tagged MGL expressed in Escherichia coli BL21 DE3 cells to IC50 for rat recombinant His/GST-tagged FAAH expressed in Escherichia coli cells by fluorescence based assay
[6] = Stability in mouse plasma assessed as half life; format: ADME, cell-free; method in brief: as §1
[7] = Stability in rat liver microsomes assessed as half life; format: ADME, Microsome; method in brief: as §1
Monoglyceride lipase = target: T2, Monoglyceride lipase (Homo sapiens, UniProt Q99685); experiment: Inhibition of human recombinant His-tagged MGL expressed in Escherichia coli BL21 DE3 cells using AHMMCE as substrate preincubated with enzyme for 15 mins followed by substrate addition and measured after every 15 mins for 3 hrs by fluorescence based assay; method in brief: as §2
T2 sequence (Q99685 whole entry): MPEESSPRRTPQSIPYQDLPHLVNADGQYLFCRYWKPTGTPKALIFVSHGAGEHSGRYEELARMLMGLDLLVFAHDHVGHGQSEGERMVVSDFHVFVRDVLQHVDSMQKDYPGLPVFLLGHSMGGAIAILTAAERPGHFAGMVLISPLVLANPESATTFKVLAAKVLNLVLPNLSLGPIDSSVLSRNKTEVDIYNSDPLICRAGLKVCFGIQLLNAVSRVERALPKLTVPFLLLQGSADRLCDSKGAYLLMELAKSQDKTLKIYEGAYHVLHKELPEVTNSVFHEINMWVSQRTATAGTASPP

[8] = Drug concentration in brain (unknown origin) at 2 mg/kg, iv measured after 15 mins; format: ADME, organism-based; conditions: read-out: Ct
Method in brief: (§3)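 Cassette pharmacokinetics: compounds given together at 2 mg/kg iv; brain and plasma levels (µg/mL) measured at 15 min.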

[9] = target: Cannabinoid receptor 1 (Rattus norvegicus) (UniProt P20272); experiment: Displacement of [3H]CP55940 from CB1 receptor in rat brain by competition-equilibrium binding analysis
Target sequence in this assay (P20272 whole entry, looked up): as the sequence (P20272 whole entry) above

[10] = Stability in mouse gastric fluid assessed as half life; format: ADME, tissue-based, Gastric juice; method in brief: as §1
Homo sapiens [11] = organism: Homo sapiens; experiment: Selectivity ratio of IC50 for human full length ABHD6 expressed in Escherichia coli cells to IC50 for human recombinant MBP-tagged FAAH expressed in Escherichia coli cells by fluorescence based assay
[12] = Stability in human liver microsomes assessed as half life; format: ADME, Microsome; method in brief: as §1
[13] = target: Cannabinoid receptor 2 (Homo sapiens) (UniProt P34972); experiment: Displacement of [3H]CP55940 from human CB2 receptor expressed in HEK293 cells by competition-equilibrium binding analysis; format: cell-based
Method in brief: (§4)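 HEK293 cell membranes expressing mouse or human CB2; competition-equilibrium binding against [3H]CP-55,940.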

[14] = Stability in human gastric fluid assessed as half life; format: ADME, tissue-based, Gastric juice; method in brief: as §1
[15] = Stability in rat plasma assessed as half life; format: ADME, cell-free; method in brief: as §1
Homo sapiens [16] = organism: Homo sapiens; experiment: Selectivity ratio of IC50 for human recombinant His-tagged MGL expressed in Escherichia coli BL21 DE3 cells to IC50 for human recombinant MBP-tagged FAAH expressed in Escherichia coli cells by fluorescence based assay
[17] = Drug concentration in plasma (unknown origin) at 2 mg/kg, iv measured after 15 mins; format: ADME, organism-based; method in brief: as §3
[18] = Selectivity ratio of IC50 for human full length ABHD6 expressed in Escherichia coli cells to IC50 for rat recombinant His/GST-tagged FAAH expressed in Escherichia coli cells by fluorescence based assay
[19] = Stability in mouse liver microsomes assessed as half life; format: ADME, Microsome; method in brief: as §1
[20] = target: T3, Fatty-acid amide hydrolase 1 (Rattus norvegicus, UniProt P97612); experiment: Inhibition of rat recombinant His/GST-tagged FAAH expressed in Escherichia coli cells using AAMCA as substrate incubated for 15 mins followed by substrate addition and measured after every 20 mins for 4 hrs by fluorescence based assay; method in brief: as §2
T3 sequence (P97612 whole entry): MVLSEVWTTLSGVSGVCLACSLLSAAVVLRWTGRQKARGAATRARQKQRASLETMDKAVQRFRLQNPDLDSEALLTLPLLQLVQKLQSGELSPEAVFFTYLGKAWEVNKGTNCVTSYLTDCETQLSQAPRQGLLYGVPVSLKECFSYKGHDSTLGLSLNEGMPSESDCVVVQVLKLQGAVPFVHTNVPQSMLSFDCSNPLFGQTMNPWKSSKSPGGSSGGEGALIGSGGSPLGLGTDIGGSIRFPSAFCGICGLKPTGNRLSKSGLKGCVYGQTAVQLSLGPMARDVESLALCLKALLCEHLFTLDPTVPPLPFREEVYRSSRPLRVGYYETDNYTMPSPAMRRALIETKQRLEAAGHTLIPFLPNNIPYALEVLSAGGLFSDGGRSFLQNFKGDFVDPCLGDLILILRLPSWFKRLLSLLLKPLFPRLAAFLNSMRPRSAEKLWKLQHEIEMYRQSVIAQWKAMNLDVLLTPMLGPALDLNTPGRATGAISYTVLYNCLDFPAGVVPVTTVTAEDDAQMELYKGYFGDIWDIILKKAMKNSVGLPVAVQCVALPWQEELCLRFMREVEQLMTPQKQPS

[21] = target: Cannabinoid receptor 2 (Mus musculus) (UniProt P47936); experiment: Displacement of [3H]CP55940 from mouse CB2 receptor expressed in HEK293 cells by competition-equilibrium binding analysis; format: cell-based; method in brief: as §4
[22] = target: T4, Fatty-acid amide hydrolase 1 (Rattus norvegicus) (UniProt P97612); experiment: Inhibition of rat recombinant His/GST-tagged FAAH expressed in Escherichia coli cells at 1 uM using AAMCA as substrate incubated for 15 mins followed by substrate addition and measured after every 20 mins for 4 hrs by fluorescence based assay relative to control
T4 sequence (whole entry): T3 sequence (P97612 whole entry)
Method in brief: (§5)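 Fluorescent FAAH assay with arachidonoyl 7-amino-4-methylcoumarin amide as substrate; compound tested at a single concentration of 1 µM; percent inhibition reported.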

[23] = target: T5, Monoglyceride lipase (Homo sapiens) (UniProt Q99685); conditions: at 1 µM
T5 sequence (whole entry): T2 sequence (Q99685 whole entry)

[24] = target: T6, Fatty-acid amide hydrolase 1 (Homo sapiens) (UniProt O00519); experiment: Inhibition of human recombinant MBP-tagged FAAH expressed in Escherichia coli cells at 1 uM using AAMCA as substrate incubated for 15 mins followed by substrate addition and measured after every 20 mins for 4 hrs by fluorescence based assay relative to control; method in brief: as §5
T6 sequence (whole entry): T1 sequence (O00519 whole entry)

[25] = Ratio of IC50 for rat recombinant His/GST-tagged FAAH expressed in Escherichia coli cells to IC50 for human recombinant MBP-tagged FAAH expressed in Escherichia coli cells by fluorescence based assay

Sequence of Cannabinoid receptor 2 (Homo sapiens) (P34972 whole entry): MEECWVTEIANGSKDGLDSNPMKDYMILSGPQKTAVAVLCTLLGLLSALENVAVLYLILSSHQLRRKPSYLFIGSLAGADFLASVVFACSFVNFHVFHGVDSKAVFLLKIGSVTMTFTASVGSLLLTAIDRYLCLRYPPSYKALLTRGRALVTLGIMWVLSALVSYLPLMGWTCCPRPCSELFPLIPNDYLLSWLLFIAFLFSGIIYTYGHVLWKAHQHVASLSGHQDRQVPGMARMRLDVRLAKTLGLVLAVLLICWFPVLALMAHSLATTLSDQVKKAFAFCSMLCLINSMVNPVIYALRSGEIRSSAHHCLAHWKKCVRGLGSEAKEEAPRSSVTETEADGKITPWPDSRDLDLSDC
Sequence of Cannabinoid receptor 2 (Mus musculus) (P47936 whole entry): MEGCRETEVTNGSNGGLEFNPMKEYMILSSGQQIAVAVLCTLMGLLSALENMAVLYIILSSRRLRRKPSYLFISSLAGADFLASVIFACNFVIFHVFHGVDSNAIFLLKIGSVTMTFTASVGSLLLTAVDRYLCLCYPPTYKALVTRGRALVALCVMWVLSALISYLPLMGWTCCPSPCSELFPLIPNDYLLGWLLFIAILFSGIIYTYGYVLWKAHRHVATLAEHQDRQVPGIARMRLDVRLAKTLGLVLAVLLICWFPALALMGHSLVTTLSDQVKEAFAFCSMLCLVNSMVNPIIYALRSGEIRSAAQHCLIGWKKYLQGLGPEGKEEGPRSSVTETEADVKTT

Compound | half-life [1] | IC50 [2] | half-life [3] | Activity [4] | Ratio IC50 [5] | half-life [6] | half-life [7] | IC50 (Monoglyceride lipase) | Activity [9] | half-life [10] | Ratio IC50 (Homo sapiens [11]) | half-life [12] | Activity [13] | half-life [14] | half-life [15] | Ratio IC50 (Homo sapiens [16]) | Ratio IC50 [18] | half-life [19] | IC50 [20] | Activity [21] | further results
O=C(Oc1cccc(N2CCOCC2)c1)N1CCC(c2ccc(F)cc2)CC1 | > 60 min | 16.3 nM | > 60 min | inactive | > 1000 | > 60 min | 15 to 25 min | > 1000 nM | inactive | > 60 min | > 1000 | 15 to 25 min | inactive | > 60 min | > 60 min | > 1000 | > 1000 | 15 to 25 min | 2.93 nM | inactive | concentration at 0.25 h [8]: 508 ng/mL; concentration at 0.25 h [17]: 506 ng/mL
O=C(Nc1cccc(N2CCS(=O)(=O)CC2)c1)N1CCN(c2ccccc2)CC1 |  |  |  | inactive |  |  |  |  | inactive |  |  |  | inactive |  |  |  |  |  |  | inactive | inhibition [22]: inactive; inhibition [23]: inactive; inhibition [24]: inactive
O=C(Nc1cccc(N2CCS(=O)(=O)CC2)c1)N1CCC(c2ccccc2)CC1 |  |  |  | inactive |  |  |  |  | inactive |  |  |  | inactive |  |  |  |  |  |  | inactive | inhibition [22]: inactive; inhibition [23]: inactive; inhibition [24]: inactive
O=C(Oc1cccc(N2CCS(=O)(=O)CC2)c1)N1CCC(c2ccc(F)cc2)CC1 | > 60 min | 10 nM | > 60 min | inactive | > 1000 | > 60 min | 15 to 25 min | > 1000 nM | inactive | > 60 min | > 1000 | 15 to 25 min | inactive | > 60 min | > 60 min | > 1000 | > 1000 | 15 to 25 min | 2.3 nM | inactive | concentration at 0.25 h [8]: 1230 ng/mL; concentration at 0.25 h [17]: 474 ng/mL
O=C(Oc1cccc(N2CCS(=O)(=O)CC2)c1)N1CCC(c2ccc(OCCF)cc2)CC1 | > 60 min | 21.2 nM | > 60 min | inactive | > 1000 | > 60 min | 15 to 25 min | > 1000 nM | inactive | > 60 min | > 1000 | 15 to 25 min | inactive | > 60 min | > 60 min | > 1000 | > 1000 | 15 to 25 min | 5.5 nM | inactive | concentration at 0.25 h [8]: 909 ng/mL; concentration at 0.25 h [17]: 388 ng/mL
O=C(Oc1cccc(N2CCS(=O)(=O)CC2)c1)N1CCC(c2ccc(N3CCCC3)cc2)CC1 | > 60 min | 3.5 nM | > 60 min | inactive | > 1000 | > 60 min | 15 to 25 min | > 1000 nM | inactive | > 60 min | > 1000 | 15 to 25 min | inactive | > 60 min | > 60 min | > 1000 | > 1000 | 15 to 25 min | 6.3 nM | inactive | Ratio IC50 [25]: 2 to 3
